# Results reported in ChEMBL document CHEMBL4004866, “6-Benzylidene-2-[4-(pyridin-3-ylcarboxy)benzylidene]cyclohexanones: A novel cluster of tumour-selective cytotoxins” (Bioorg Med Chem Lett, 2017).
# Calls of active or inactive are those of the source. No cut-off for these calls is given here.
# Key:
# [1] = Selectivity index, ratio of CC50 for HGF to CC50 for human HSC4 cells
# [2] = Cytotoxicity against HPLF after 48 hrs by MTT assay; type: cell-based; conditions: human, HPLF cells
# Method in brief: (§1)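 Nonmalignant human cells were exposed to compounds for 48 h at 37 °C. CC50 was taken as the concentration cytotoxic to 50% of cells.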
# HSC-2 [3] = experiment: Cytotoxicity against human HSC2 cells after 48 hrs by MTT assay; type: functional; conditions: HSC-2, 48 h
# HSC-3 [4] = experiment: Cytotoxicity against human HSC3 cells after 48 hrs by MTT assay; type: functional; conditions: HSC-3, 48 h
# [5] = Selectivity index, ratio of CC50 for HGF to CC50 for human HSC2 cells; conditions: pooled result: one value given for 3 cell lines, strains, targets or settings
# L1210 = experiment: Cytotoxicity against mouse L1210 cells assessed as growth inhibition after 48 hrs by coulter counter method; type: functional, cell-based; conditions: L1210, 48 h
# [6] = Selectivity index, ratio of CC50 for HPLF to CC50 for human HSC4 cells
# [7] = Selectivity index, ratio of CC50 for HGF to CC50 for human HL60 cells; conditions: pooled result: one value given for 3 cell lines, strains, targets or settings
# Mus musculus [8] = experiment: Toxicity in mouse assessed as mortality at 30 to 300 mg/kg, ip after 0.5 to 4 hrs; type: organism-based; conditions: in vivo
# Method in brief: (§2)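 Mice were given compound intraperitoneally at 30, 100 and 300 mg/kg. Animals were checked for survival and neurological deficit at 0.5 and 4 h after dosing.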
# [9] = Selectivity index, ratio of CC50 for HGF to CC50 for human HSC3 cells; conditions: pooled result: one value given for 3 cell lines, strains, targets or settings
# [10] = Cytotoxicity against human Molt4/C8 cells assessed as growth inhibition after 72 hrs by coulter counter method; type: functional, cell-based; conditions: Molt4/C8, 72 h
# CCRF-CEM = experiment: Cytotoxicity against human CEM cells assessed as growth inhibition after 72 hrs by coulter counter method; type: functional, cell-based
# HSC-4 = experiment: Cytotoxicity against human HSC4 cells after 48 hrs by MTT assay; type: functional; conditions: HSC-4, 48 h
# [11] = Cytotoxicity against human HPC after 48 hrs by MTT assay; type: cell-based; conditions: HPC cells; method in brief: as §1
# [12] = Selectivity index, ratio of CC50 for human HPC to CC50 for human HSC4 cells
# [13] = Cytotoxicity against HGF after 48 hrs by MTT assay; type: cell-based; conditions: human, HGF cells; method in brief: as §1
# HL-60 = experiment: Cytotoxicity against human HL60 cells after 48 hrs by MTT assay; type: functional; conditions: HL-60, 48 h
# Serum = experiment: Drug metabolism in rat serum/dimethylsulfoxide assessed as 6-benzylidene-2-(4-hydroxybenzylidene)cyclohexanone formation after 48 hrs by 1H NMR method; type: ADME, cell-free
# Method in brief: (§3)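 Compound solutions were incubated for 48 h at 37 °C, the same time and temperature as the in vitro assays, and checked for hydrolysis to the corresponding phenol.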
# HSC-2 [14] = experiment: Cell cycle arrest in human HSC2 cells assessed as accumulation at G0/G1 phase at 7 uM after 24 hrs by propidium iodide staining-based method (reference value: 73%); type: functional
# Rattus norvegicus [15] = experiment: Toxicity in rat assessed as overt toxicity at 50 mg/kg, po after 0.25 to 4 hrs; type: organism-based; conditions: in vivo
# Method in brief: (§4)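 Rats received a single oral dose and were examined for overt toxicity at 0.25, 0.5, 1, 2 and 4 h.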
# HSC-2 [16] = experiment: Induction of apoptosis in human HSC2 cells assessed as PARP1 cleavage at 7 uM after 24 hrs by chemiluminescence method; type: functional, cell-based
# [17] = Chemical stability in deuterium oxide/deuterated dimethylsulfoxide after 48 hrs by 1H NMR method; type: physicochemical; method in brief: as §3
# Mus musculus [18] = experiment: Neurotoxicity in mouse at 300 mg/kg, ip after 0.5 hrs; type: toxicity, organism-based; conditions: in vivo
# Method in brief: (§5)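 Mice received intraperitoneal doses of 30, 100 and 300 mg/kg. Animals were scored for survival and neurological deficit at 0.5 and 4 h after dosing.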
# [19] = Chemical stability in pH 7.4 buffer/dimethylsulfoxide after 48 hrs by 1H NMR method; type: physicochemical; conditions: pH 7.4, 48 h; method in brief: as §3
# HSC-3 [20] = experiment: Induction of apoptosis in human HSC3 cells assessed as PARP1 cleavage at 7 uM after 24 hrs by chemiluminescence method; type: functional, cell-based
# HSC-2 [21] = experiment: Cell cycle arrest in human HSC2 cells assessed as accumulation at S phase at 7 uM after 24 hrs by propidium iodide staining-based method (reference value: 13%); type: functional
# Mus musculus [22] = experiment: Neurotoxicity in mouse at 300 mg/kg, ip after 4 hrs; type: toxicity, organism-based; conditions: in vivo; method in brief: as §5
# HSC-2 [23] = experiment: Cell cycle arrest in human HSC2 cells assessed as accumulation at G2/M phase at 7 uM after 24 hrs by propidium iodide staining-based method (reference value: 11%); type: functional
# [24] = Toxicity in ip dosed mouse; type: organism-based; conditions: in vivo; method in brief: as §2
# Rattus norvegicus [25] = experiment: Toxicity in rat assessed as overt toxicity at 30 mg/kg, po after 0.25 to 4 hrs; type: organism-based; conditions: in vivo; method in brief: as §4
Structure (SMILES),Selectivity Index [1],CC50 at 48 h [2] [µM],CC50 (HSC-2 [3]) [µM],CC50 (HSC-3 [4]) [µM],Selectivity Index [5],IC50 (L1210) [µM],Selectivity Index [6],Selectivity Index [7],Activity (Mus musculus [8]),Selectivity Index [9],IC50 [10] [µM],IC50 (CCRF-CEM) [µM],CC50 (HSC-4) [µM],CC50 at 48 h [11] [µM],Selectivity Index [12],CC50 at 48 h [13] [µM],CC50 (HL-60) [µM],other results
O=C1/C(=C/c2ccc(OC(=O)c3cccnc3)cc2)CCC/C1=C\c1ccc([N+](=O)[O-])cc1,1,> 200,112,> 200,>1.79,61.1,1,1,Non-Toxic,1,38.1,48.1,> 200,> 200,1,> 200,> 200,
O=C1/C(=C/c2ccccc2)CCC/C1=C\c1ccc(OC(=O)c2cccnc2)cc1,6.67,60,12.5,17.7,8.48,8.71,6.67,70.7,Non-Toxic,5.99,1.62,7.3,15.9,142,6.67,116,1.5,Drug metabolism (Serum): Metabolite_Notdetected; Activity (HSC-2 [14]): 86%; Activity (Rattus norvegicus [15]): Non-Toxic; Activity (HSC-2 [16]): Active; Stability [17]: Stable; Activity (Mus musculus [18]): Toxic; Stability [19]: Stable; Activity (HSC-3 [20]): inactive; Activity (HSC-2 [21]): 9.7%; Activity (Mus musculus [22]): Non-Toxic; Activity (HSC-2 [23]): 1.5%
COc1ccc(/C=C2\CCC/C(=C\c3ccc(OC(=O)c4cccnc4)cc3)C2=O)cc1,>8.81,> 200,30.3,16,>6.6,7.63,>8.81,>87,Non-Toxic,>12.5,1.19,9.85,22.7,> 200,>8.81,> 200,2.3,
O=C1/C(=C/c2ccccc2)CCC/C1=C\c1ccc(OC(=O)c2ccccc2)cc1,,,,,,46.7,,,Non-Toxic,,10.4,40.4,,,,,,
N[C@@H](Cc1ccc(N(CCCl)CCCl)cc1)C(=O)O [MELPHALAN],1.46,92,12,46,5.61,,1.46,75.6,,1.46,,,46,37,1.46,73,0.89,LD50 [24]: 21.7 mg/kg
O=C1/C(=C/c2ccc(O)cc2)CCC/C1=C\c1ccc(Cl)cc1,,,,,,6.44,,,,,4.9,2.69,,,,,,
COc1ccc(/C=C2\CCC/C(=C\c3ccc(O)cc3)C2=O)cc1,,,,,,6.85,,,,,4.18,5.68,,,,,,
O=C1/C(=C/c2ccc(OC(=O)c3cccnc3)cc2)CCC/C1=C\c1ccc(OC(=O)c2cccnc2)cc1,,,,,,213,,,Non-Toxic,,22.6,169,,,,,,
Cc1ccc(/C=C2\CCC/C(=C\c3ccc(OC(=O)c4ccccc4)cc3)C2=O)cc1,,,,,,37.9,,,Non-Toxic,,5.7,10.6,,,,,,
O=C1/C(=C/c2ccccc2)CCC/C1=C\c1ccc(O)cc1,,,,,,7.32,,,,,5.17,5.82,,,,,,
O=C1/C(=C/c2ccc(O)cc2)CCC/C1=C\c1ccc(O)cc1,,,,,,13.5,,,,,5.52,6.84,,,,,,
Cc1ccc(/C=C2\CCC/C(=C\c3ccc(O)cc3)C2=O)cc1,,,,,,7.41,,,,,5.22,4.31,,,,,,
O=C(O)c1cccnc1 [NIACIN],1,> 200,> 200,> 200,1,> 500,1,1,,1,> 500,> 500,> 200,> 200,1,> 200,> 200,
O=C1/C(=C/c2ccc(Cl)cc2)CCC/C1=C\c1ccc(OC(=O)c2cccnc2)cc1,4.67,154,30.5,33.7,5.71,29.6,4.67,16.6,Non-Toxic,5.16,7.89,17.4,37.3,179,4.67,190,10.5,
Cc1ccc(/C=C2\CCC/C(=C\c3ccc(OC(=O)c4cccnc4)cc3)C2=O)cc1,>1.93,163,90.3,98,>2.02,12.8,>1.93,>95.8,Non-Toxic,>1.86,2.88,9.49,94.3,> 200,>1.93,184,1.9,Activity (Rattus norvegicus [25]): Non-Toxic
